ChEMBL document CHEMBL1152548, “Structural and biological evaluation of some loloatin C analogues” (Bioorg Med Chem, 2009)
Converted amounts (≈) assume the structure as drawn.

Key:
Staphylococcus aureus = assay: Antibacterial activity against Staphylococcus aureus ATCC 29213 after 24 to 96 hrs by twofold serial dilution method; assay type: functional
Method in brief: (§1)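 Strains kept at -70 °C, grown at 30 °C on blood agar and suspended in physiological saline to OD 0.1 at 595 nm. The suspension was diluted 10× and 2 µL added to 100 µL nutrient broth with yeast extract. Peptides came from an ethanol stock (4 g/L), were diluted in water and twofold diluted in broth (64 to 1 mg/L). Plates were incubated at 30 °C for 24–96 h. MIC was the lowest concentration inhibiting growth.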

[1] = tested on: erythrocyte (Homo sapiens); assay: Cytotoxicity against human erythrocytes assessed as induction of hemolysis at 10 uL after 4 hrs
[2] = Solubility in 30% DMSO; assay type: physicochemical
Escherichia coli = assay: Antibacterial activity against Escherichia coli ATCC 25922 after 24 to 96 hrs by twofold serial dilution method; assay type: functional; method in brief: as §1
Enterococcus faecalis = assay: Antibacterial activity against Enterococcus faecalis ATCC 29212 after 24 to 96 hrs by twofold serial dilution method; assay type: functional; method in brief: as §1
Bacillus cereus = assay: Antibacterial activity against Bacillus cereus ATCC 11778 after 24 to 96 hrs by twofold serial dilution method; assay type: functional; method in brief: as §1
Pseudomonas aeruginosa = assay: Antibacterial activity against Pseudomonas aeruginosa ATCC 27853 after 24 to 96 hrs by twofold serial dilution method; assay type: functional; method in brief: as §1
[3] = tested on: Staphylococcus epidermidis; assay: Antibacterial activity against Staphylococcus epidermidis ATCC 12228 after 24 to 96 hrs by twofold serial dilution method; assay type: functional; method in brief: as §1

Compound: CC(C)C[C@@H]1NC(=O)[C@H](CCCN)NC(=O)[C@H](C(C)C)NC(=O)[C@H](Cc2c[nH]c3ccccc23)NC(=O)[C@H](CC(=O)O)NC(=O)[C@H](CC(N)=O)NC(=O)[C@@H](Cc2ccccc2)NC(=O)[C@H](Cc2c[nH]c3ccccc23)NC(=O)[C@@H]2O[C@H](CNC1=O)[C@@H](OCc1ccccc1)[C@@H]2O
- MIC (Staphylococcus aureus): > 64 µg/mL
- Activity [1]: Non-toxic
- solubility [2]: Insoluble
- MIC (Escherichia coli): > 64 µg/mL
- MIC (Enterococcus faecalis): > 64 µg/mL
- MIC (Bacillus cereus): > 64 µg/mL
- MIC (Pseudomonas aeruginosa): > 64 µg/mL
- MIC [3]: > 64 µg/mL

Compound: CC(C)C[C@@H]1NC(=O)[C@H](CCCN)NC(=O)[C@H](C(C)C)NC(=O)[C@H](Cc2c[nH]c3ccccc23)NC(=O)[C@H](CC(=O)O)NC(=O)[C@H](CC(N)=O)NC(=O)[C@@H](Cc2ccccc2)NC(=O)[C@H](Cc2c[nH]c3ccccc23)NC(=O)[C@@H]2CCCN2C(=O)[C@@H](Cc2ccc(O)cc2)NC1=O [LOLOATIN C]
- MIC (Staphylococcus aureus): 8 µg/mL (≈ 5.99 µM)
- Activity [1]: Toxic
- MIC (Escherichia coli): > 64 µg/mL
- MIC (Enterococcus faecalis): 8 µg/mL (≈ 5.99 µM)
- MIC (Bacillus cereus): 8 µg/mL (≈ 5.99 µM)
- MIC (Pseudomonas aeruginosa): > 64 µg/mL
- MIC [3]: 8 µg/mL (≈ 5.99 µM)

Compound: CC(C)C[C@@H]1NC(=O)[C@H](CCCN)NC(=O)[C@H](C(C)C)NC(=O)[C@@H]2O[C@H](CNC(=O)[C@H](CC(N)=O)NC(=O)[C@@H](Cc3ccccc3)NC(=O)[C@H](Cc3c[nH]c4ccccc34)NC(=O)[C@@H]3CCCN3C(=O)[C@@H](Cc3ccc(O)cc3)NC1=O)[C@@H](OCc1ccccc1)[C@@H]2O
- MIC (Staphylococcus aureus): > 64 µg/mL
- Activity [1]: Non-toxic
- solubility [2]: Insoluble
- MIC (Escherichia coli): > 64 µg/mL
- MIC (Enterococcus faecalis): > 64 µg/mL
- MIC (Bacillus cereus): > 64 µg/mL
- MIC (Pseudomonas aeruginosa): > 64 µg/mL
- MIC [3]: > 64 µg/mL

Compound: CC(C)C[C@@H]1NC(=O)[C@H](CCCN)NC(=O)[C@H](C(C)C)NC(=O)[C@H](Cc2c[nH]c3ccccc23)NC(=O)[C@H](CC(=O)O)NC(=O)[C@H](CC(N)=O)NC(=O)[C@H](Cc2ccccc2)NC(=O)[C@H](Cc2c[nH]c3ccccc23)NC(=O)[C@@H]2CCCN2C(=O)[C@@H](Cc2ccc(O)cc2)NC1=O
- MIC (Staphylococcus aureus): 64 µg/mL (≈ 47.9 µM)
- Activity [1]: Toxic
- solubility [2]: Insoluble
- MIC (Escherichia coli): > 64 µg/mL
- MIC (Enterococcus faecalis): > 64 µg/mL
- MIC (Bacillus cereus): 32 µg/mL (≈ 24 µM)
- MIC (Pseudomonas aeruginosa): > 64 µg/mL
- MIC [3]: 32 µg/mL (≈ 24 µM)

Compound: CC(C)C[C@@H]1NC(=O)[C@H](CCCN)NC(=O)[C@H](C(C)C)NC(=O)[C@H](Cc2c[nH]c3ccccc23)NC(=O)[C@@H](CC(=O)O)NC(=O)[C@H](CC(N)=O)NC(=O)[C@H](Cc2ccccc2)NC(=O)[C@H](Cc2c[nH]c3ccccc23)NC(=O)[C@@H]2CCCN2C(=O)[C@@H](Cc2ccc(O)cc2)NC1=O
- MIC (Staphylococcus aureus): > 64 µg/mL
- MIC (Escherichia coli): > 64 µg/mL
- MIC (Enterococcus faecalis): > 64 µg/mL
- MIC (Bacillus cereus): > 64 µg/mL
- MIC (Pseudomonas aeruginosa): > 64 µg/mL
- MIC [3]: > 64 µg/mL

Compound: CC(C)C[C@@H]1NC(=O)[C@H](CCCN)NC(=O)[C@H](C(C)C)NC(=O)[C@@H]2O[C@H](CNC(=O)[C@H](CC(N)=O)NC(=O)[C@H](Cc3ccccc3)NC(=O)[C@H](Cc3c[nH]c4ccccc34)NC(=O)[C@@H]3CCCN3C(=O)[C@@H](Cc3ccc(O)cc3)NC1=O)[C@@H](OCc1ccccc1)[C@@H]2O
- MIC (Staphylococcus aureus): > 64 µg/mL
- Activity [1]: Toxic
- solubility [2]: Insoluble
- MIC (Escherichia coli): > 64 µg/mL
- MIC (Enterococcus faecalis): > 64 µg/mL
- MIC (Bacillus cereus): 64 µg/mL (≈ 49.9 µM)
- MIC (Pseudomonas aeruginosa): > 64 µg/mL
- MIC [3]: 32 µg/mL (≈ 24.9 µM)

Compound: CC(C)C[C@@H]1NC(=O)[C@H](CCCN)NC(=O)[C@H](C(C)C)NC(=O)[C@H](Cc2c[nH]c3ccccc23)NC(=O)[C@H](CC(=O)O)NC(=O)[C@@H]2O[C@H](CNC(=O)[C@H](Cc3c[nH]c4ccccc34)NC(=O)[C@@H]3CCCN3C(=O)[C@@H](Cc3ccc(O)cc3)NC1=O)[C@@H](OCc1ccccc1)[C@@H]2O
- MIC (Staphylococcus aureus): > 64 µg/mL
- Activity [1]: Non-toxic
- MIC (Escherichia coli): > 64 µg/mL
- MIC (Enterococcus faecalis): > 64 µg/mL
- MIC (Bacillus cereus): > 64 µg/mL
- MIC (Pseudomonas aeruginosa): > 64 µg/mL
- MIC [3]: > 64 µg/mL
